An excerpt weighted towards active compounds, which were near 1.5% of everything screened.
EBI2 block: EBI2 receptor antagonists, beta-arrestin recruitment, primary screen, cell-based, luminescence, 7a,25-OHC stimulation, uHTS; 0.81% of 360,000 active; inhibition, % at 5 µM; 7a,25-OHC stimulated; G-protein coupled receptor 183 (Homo sapiens), P32249; in the data active = inhibition above about 38%;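 note: enzyme fragment complementation signal reports receptor beta-arrestin coupling in cells; 0% = agonist plus DMSO wells and 100% = wells without agonist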
APJ agonist: agonists of human apelin receptor APJ, primary screen, CHO-K1 cells, PathHunter beta-arrestin, luminescence. P35414. 0% DMSO wells, 100% apelin. activation, % at 20 µM. 0.11% of 330,000 active. AID 2520, 2010;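 active = activation more than six SD over the plate average, tested at 20 µM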;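 note: 0% = DMSO alone and 100% = apelin-13 at 10 nM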
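Material: CHO-K1 APJ beta-arrestin complementation cell line; Input: cell density 1000 per well; Incubation: compound stimulation 90 min at 25 °C, detection 60 min; Signal: luminescence from split beta-galactosidase complementation, Galacton Star/Emerald II substrate; Controls: DMSO-only wells as negative, 10 nM Apelin-13 as positive control.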
CCR6 antagonist: CCR6 receptor antagonists, primary screen, cell-based, CHO-K1, luminescence, beta-arrestin, uHTS. 0.49% of 340,000 active. AID 493098, 2011. CHO-K1 CCR6 PathHunter beta-arrestin, CCL20-stimulated. C-C chemokine receptor type 6 (Homo sapiens), P51684. inhibition, % at 20 µM;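 active = compounds whose inhibition of the agonist-driven luminescence signal at 20 µM reaches about 50%, limit read from the data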;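 note: cells stimulated with CCL20 at 14 nM final; plate controls were DMSO with CCL20 for no effect and DMSO without agonist for full effect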
Target sequence (P51684 whole entry, looked up): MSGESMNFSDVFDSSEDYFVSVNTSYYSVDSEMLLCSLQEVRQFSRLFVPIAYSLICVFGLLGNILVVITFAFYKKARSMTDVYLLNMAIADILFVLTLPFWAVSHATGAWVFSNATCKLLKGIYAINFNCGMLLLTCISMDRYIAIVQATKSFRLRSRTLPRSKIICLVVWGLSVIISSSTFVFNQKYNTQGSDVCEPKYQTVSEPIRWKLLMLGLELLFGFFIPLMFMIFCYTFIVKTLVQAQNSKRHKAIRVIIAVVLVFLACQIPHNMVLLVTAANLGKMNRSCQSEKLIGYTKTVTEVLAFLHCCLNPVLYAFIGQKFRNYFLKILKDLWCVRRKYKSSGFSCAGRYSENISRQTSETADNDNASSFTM
APJ antagonist: antagonists of human apelin receptor APJ, primary screen, CHO-K1 cells, beta-arrestin complementation, luminescence; 0.32% of 330,000 active; inhibition, % at 20 µM;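 active = inhibition above about 40% at 20 µM, limit read from the data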;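 note: cells challenged with 10 nM apelin-13 agonist together with compound; plate controls were apelin-13 plus DMSO wells for no effect and DMSO wells lacking apelin-13 for full effect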
CXCR6 block: CXCR6 receptor inhibitors, primary screen, cell-based, beta-arrestin, luminescence, CHO-K1 PathHunter, 1536-well | inhibition, % at 20 µM | 0.36% of 360,000 active; in the data active = inhibition above about 34%, passing the limit was not always enough;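 note: antagonist mode with CXCL16 agonist at 10 nM final; 0% = 10 nM CXCL16 with DMSO and 100% = unstimulated wells without agonist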
EBI2 antag conf: EBI2 antagonist hit retest, beta-arrestin, confirmation, cell-based, single concentration, luminescence, 7a,25-OHC stimulation | 29% of 2,400 active | 7a,25-OHC antagonism | shares compounds with EBI2 block | AID 651997, 2013 | inhibition, % at 5 µM;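 active = inhibition of at least 50%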
EBI2 agonist: EBI2 agonist activity of antagonist hits, confirmation, counter-screen for EBI2 antagonist project, cell-based, single concentration, agonist mode, luminescence; EBI2-expressing cells, 60 min; 0% vehicle, 100% 7α,25-dihydroxycholesterol control; 2,400 tested, under 10 active; activation, % at 5 µM; shares compounds with EBI2 block; AID 652000, 2013;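 active = activation of at least 50%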
bGal cs: E. coli beta-galactosidase enzyme inhibition, confirmation, counter-screen for EBI2 antagonist project, biochemical, luminescence, single concentration. shares compounds with EBI2 block. purified beta-galactosidase, luminescent Galacton Star, 15 min. inhibition, % at 5 µM. 1% of 2,400 active. AID 652176, 2013;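 active = replicate-average signal at least 3 plate SD below neutral wells, shown as high inhibition, flagging enzyme-inhibiting false positives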;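 note: 0% = DMSO wells with enzyme and 100% = wells lacking enzyme; higher means stronger loss of beta-gal luminescence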
* = called active by the depositor; . = not tested or not shown.

SMILES | EBI2 block | APJ agonist | CCR6 antagonist | APJ antagonist | CXCR6 block | EBI2 antag conf | EBI2 agonist | bGal cs
Clc1ccc(-c2nnnn2-c2ccc(Cl)c(Cl)c2)cc1Cl | 49.3* | -3.6 | 20.4 | 26.9 | 12.6 | 16.8 | -1.8 | -11.2
O=C(/C=C/c1ccccc1)N1CCN(C(=O)c2ccco2)CC1 | 63.4* | -0.7 | 4.9 | -11.2 | 0.9 | 48.5 | 0.7 | 9.5
CC(C)(C)c1cccc(Cn2nnc3ccccc32)c1O | -20.5 | 14.4 | 13.1 | 10.1 | -3.0 | . | . | .
Cc1cccc(CN2CCC(n3nccc3NC(=O)CCCc3ccccc3)CC2)c1 | 5.6 | . | . | . | 1.3 | . | . | .
OC(COc1ccc(Br)cc1)CN1CCC(Cc2ccccc2)CC1 (stereo not given) | 61.1* | -0.9 | 3.2 | 4.4 | -4.7 | 46.4 | 1.9 | -0.8
COC(=O)c1cc(=O)n(-c2ccccc2)c(=Nc2ccccc2)s1 | 1.6 | 1.4 | 24.8 | 4.7 | 5.9 | . | . | .
CCOc1ccc(NC(=S)Nc2ccc(OCC)cc2)cc1 | 80.2* | -3.3 | 20.7 | -17.0 | 4.2 | 61.8* | 0.3 | 8.1
COc1ccc2oc(C(=O)N3CCN(S(=O)(=O)c4c(C)c(C)cc(C)c4C)CC3)c(C)c2c1 | 79.9* | . | 11.5 | . | 16.9 | 52.9* | 1.1 | -16.5
Cc1ccc(/C=C/C(=O)N2CCC(Cc3ccccc3)CC2)cc1 | 95.7* | -0.1 | -4.4 | -2.6 | 0.8 | 85.5* | 1.6 | 6.7
COc1ccc(N2C(=O)CC(Sc3nnc(-c4ccccc4)o3)C2=O)cc1 (stereo not given) | 5.6 | 1.1 | . | 4.4 | 29.8 | . | . | .
CC(O)CNCc1ccc(Cl)cc1Cl (stereo not given) | 13.7 | -1.0 | 22.3 | 3.6 | 6.6 | . | . | .
Cc1sc(NC(=O)C2CC(=O)N(Cc3ccco3)C2)nc1-c1ccccc1 (stereo not given) | -1.5 | . | . | . | -1.6 | . | . | .
O=C(/C=C/c1ccc(Br)cc1)c1ccc(NC(=O)c2ccco2)cc1 | 42.9* | -1.3 | 0.5 | 4.9 | 2.5 | 8.6 | -1.2 | -7.8
O=C(c1ccc(-c2ccccc2)cc1)N1CCN(c2ncccn2)CC1 | 49.5* | -7.3 | -10.4 | 0.3 | 2.1 | 33.0 | -0.1 | 1.9
COc1ccc(S(=O)(=O)N2CCNC(=O)CC2)cc1 | 11.5 | 2.0 | 11.8 | -6.2 | 0.2 | . | . | .
COc1cc(NC(=O)c2cc([N+](=O)[O-])ccc2N2CCOCC2)ccc1NC(=O)c1ccco1 | 55.1* | -3.5 | 15.1 | -44.2 | -2.4 | 7.2 | -1.2 | -4.3
COc1ccc(/C=C/C(=O)Nc2ccc(C(N)=O)cc2)cc1OC | 3.7 | 1.1 | -2.0 | 1.6 | -2.9 | . | . | .
CSc1ncnc2c1ncn2CCCN1CCN(Cc2cccc3ccccc23)CC1 | 9.8 | . | . | . | -9.9 | . | . | .
O=C(/C=C/c1ccccn1)c1ccc(Br)cc1O | 12.9 | . | 17.3 | . | -1.2 | . | . | .
Cc1cc(C(=O)N2CCN(C/C=C/c3ccccc3)CC2)cs1 | 45.8* | -5.3 | 3.3 | -12.7 | 3.6 | 31.1 | 3.3 | 1.2
COc1ccc(CNC(=O)CC[C@H]2O[C@@H](n3cc(C)c(=O)[nH]c3=O)C[C@@H]2O)cc1 | -2.7 | . | . | . | 1.7 | . | . | .
COc1ccc(NC(=O)c2cc(C3CCCCN3C(=O)c3ccc(NC(C)=O)cc3)on2)c(C)c1 (stereo not given) | 13.3 | . | . | . | -9.7 | . | . | .
C=CCN1CCN(C(=O)c2ccc(-c3ccccc3)cc2)CC1 | 77.0* | -1.5 | 5.4 | -10.6 | -5.4 | 44.7 | -0.2 | 2.8
CC(C)(C)NC(=O)C(c1ccnc2ccccc12)n1c(=O)c(-c2cc3ccccc3[nH]2)nc2ccccc21 (stereo not given) | 16.1 | . | . | . | . | . | . | .
COc1ccc(CN2C(=O)C(CC(=O)NCc3ccco3)CC(C(=O)N(C(C)C)C(C)C)=C2C)cc1 (stereo not given) | 2.3 | . | . | . | -0.8 | . | . | .

Screens: PubChem BioAssay, Sanford-Burnham Center for Chemical Genomics
